Test results as given in PMC7211327 (International Journal of Nanomedicine, 2020).
In brackets after ≈: the same amount, converted by molar mass.

Assays:
Format in all cases: cell-based
[1] = system: Bacillus subtilis (ATCC 6633); experiment: Agar plate diffusion, inhibition zone; settings: ATCC6633, 24 h, read-out: Mean Diameter of Inhibition Zone (IZ)
[2] = system: Bacillus subtilis (ATCC 6633); experiment: Paper disk diffusion MIC; settings: ATCC6633, 24 h, read-out: Minimal Inhibitory Concentration (MIC)
How it was run: (§1)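 Paper disk diffusion MIC. Paper disks (12.7 mm) were loaded with test compound at different concentrations, dried and placed on nutrient agar inoculated with the test organism. Growth inhibition was examined after 24 hrs at 37°C. Each test was done three times, and values are the mean ± standard error.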

[3] = system: Staphylococcus aureus (ATCC 29213); experiment: Agar plate diffusion, inhibition zone; settings: ATCC29213, 24 h, read-out: Mean Diameter of Inhibition Zone (IZ)
[4] = system: Staphylococcus aureus (ATCC 29213); experiment: Paper disk diffusion MIC; settings: ATCC29213, 24 h, read-out: Minimal Inhibitory Concentration (MIC)
How it was run: as §1

[5] = system: Escherichia coli (ATCC 25922); experiment: Agar plate diffusion, inhibition zone; settings: ATCC25922, 24 h, read-out: Mean Diameter of Inhibition Zone (IZ)
[6] = system: Escherichia coli (ATCC 25922); experiment: Paper disk diffusion MIC; settings: ATCC25922, 24 h, read-out: Minimal Inhibitory Concentration (MIC)
How it was run: as §1

[7] = system: Pseudomonas aeruginosa (ATCC 27853); experiment: Agar plate diffusion, inhibition zone; settings: ATCC27853, 24 h, read-out: Mean Diameter of Inhibition Zone (IZ)
[8] = system: Pseudomonas aeruginosa (ATCC 27853); experiment: Paper disk diffusion MIC; settings: ATCC27853, 24 h, read-out: Minimal Inhibitory Concentration (MIC)
How it was run: as §1

MRSA [9] = experiment: Agar plate diffusion, inhibition zone; settings: Staphylococcus aureus, 24 h, read-out: Mean Diameter of Inhibition Zone (IZ)
MRSA [10] = experiment: Paper disk diffusion MIC; settings: Staphylococcus aureus, 24 h, read-out: Minimal Inhibitory Concentration (MIC)
How it was run: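 Bacteria were grown on nutrient agar. Dried 12.7 mm paper disks loaded with a range of test compound concentrations were placed on inoculated agar plates. Growth inhibition was scored after 24 h at 37°C, and each test was replicated three times.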

| Structure (SMILES) | MIC [2] [µg/mL] | MIC [4] [µg/mL] | MIC [6] [µg/mL] | MIC [8] [µg/mL] | MIC (MRSA [10]) [µg/mL] | zone of inhibition at 500 µg/mL [1] [mm] | zone of inhibition at 500 µg/mL [3] [mm] | zone of inhibition at 500 µg/mL [5] [mm] | zone of inhibition at 500 µg/mL [7] [mm] | zone of inhibition at 500 µg/mL (MRSA [9]) [mm] |
| --- | --- | --- | --- | --- | --- | --- | --- | --- | --- | --- |
| NS(=O)(=O)c1ccc(-n2c(SCC(=O)Nc3ccccc3)nc3ccccc3c2=O)cc1 [Compound 5, 2-((4-Oxo-3-(4-sulfamoylphenyl)-3,4-dihydroquinazolin-2-yl)thio)-N-phenylacetamide] | 2.5 (≈ 5.36 µM) | 1.56 (≈ 3.34 µM) | 10 (≈ 21.4 µM) | 20 (≈ 42.9 µM) | 10 (≈ 21.4 µM) | 25 ± 0.07 | 22 ± 0.31 | 14 ± 0.23 | 15 ± 0.21 | 20 ± 0.18 |
| Cc1ccccc1NC(=O)CSc1nc2ccccc2c(=O)n1-c1ccc(S(N)(=O)=O)cc1 [Compound 6, 2-((4-Oxo-3-(4-sulfamoylphenyl)-3,4-dihydroquinazolin-2-yl)thio)-N-2-tolylacetamide] | 15.6 (≈ 32.5 µM) | 31.2 (≈ 65 µM) | 5 (≈ 10.4 µM) | 7.5 (≈ 15.6 µM) | – | 16 ± 0.1 | 14 ± 0.03 | 15 ± 0.31 | 17 ± 0.13 | – |
| Cc1ccc(NC(=O)CSc2nc3ccccc3c(=O)n2-c2ccc(S(N)(=O)=O)cc2)cc1 [Compound 8, 2-((4-Oxo-3-(4-sulfamoylphenyl)-3,4-dihydroquinazolin-2-yl)thio)-N-4-tolylacetamide] | 6.31 (≈ 13.1 µM) | 12.5 (≈ 26 µM) | – | – | 20 (≈ 41.6 µM) | 26 ± 0.16 | 23 ± 0.09 | – | – | 19 ± 0.01 |
| CN(C)[C@@H]1C(O)=C(C(N)=O)C(=O)[C@@]2(O)C(O)=C3C(=O)c4c(O)cccc4[C@@](C)(O)[C@H]3C[C@@H]12 [Tetracycline, reference compound] | 31.2 (≈ 70.3 µM) | 62.5 (≈ 141 µM) | 15.6 (≈ 35.2 µM) | 62.5 (≈ 141 µM) | – | 25 ± 0.01 | 25 ± 0.04 | 23 ± 0.31 | 20 ± 0.1 | – |

Stronger by MIC [2], values ahead:

| MIC [2] [µg/mL] | MIC [4] [µg/mL] | MIC [6] [µg/mL] | MIC [8] [µg/mL] | MIC (MRSA [10]) [µg/mL] | Structure (SMILES) | zone of inhibition at 500 µg/mL [1] [mm] | zone of inhibition at 500 µg/mL [3] [mm] | zone of inhibition at 500 µg/mL [5] [mm] | zone of inhibition at 500 µg/mL [7] [mm] | zone of inhibition at 500 µg/mL (MRSA [9]) [mm] |
| --- | --- | --- | --- | --- | --- | --- | --- | --- | --- | --- |
| 0.8 (≈ 2.41 µM) | 0.78 (≈ 2.35 µM) | 1.57 (≈ 4.74 µM) | 3.13 (≈ 9.45 µM) | 1.25 (≈ 3.77 µM) | O=C(O)c1cn(C2CC2)c2cc(N3CCNCC3)c(F)cc2c1=O [Ciprofloxacin, reference compound] | 29 ± 0.15 | 27 ± 0.23 | 27 ± 0.98 | 24 ± 0.47 | 22 ± 0.5 |
| 1.25 (≈ 2.6 µM) | 2.5 (≈ 5.2 µM) | 20 (≈ 41.6 µM) | 15.6 (≈ 32.5 µM) | 7.81 (≈ 16.3 µM) | Cc1cccc(NC(=O)CSc2nc3ccccc3c(=O)n2-c2ccc(S(N)(=O)=O)cc2)c1 [Compound 7, 2-((4-Oxo-3-(4-sulfamoylphenyl)-3,4-dihydroquinazolin-2-yl)thio)-N-3-tolylacetamide] | 20 ± 0.21 | 15 ± 0.07 | 12 ± 0.15 | 14 ± 0.03 | 10 ± 0.02 |
| 1.95 (≈ 1.35 µM) | 1.57 (≈ 1.08 µM) | 1.38 (≈ 0.952 µM) | 2.5 (≈ 1.73 µM) | 3.9 (≈ 2.69 µM) | CN[C@H](CC(C)C)C(=O)N[C@H]1C(=O)N[C@@H](CC(N)=O)C(=O)N[C@H]2C(=O)N[C@H]3C(=O)N[C@H](C(=O)N[C@H](C(=O)O)c4cc(O)cc(O)c4-c4cc3ccc4O)[C@H](O)c3ccc(c(Cl)c3)Oc3cc2cc(c3O[C@@H]2O[C@H](CO)[C@@H](O)[C@H](O)[C@H]2O[C@H]2C[C@](C)(N)[C@H](O)[C@H](C)O2)Oc2ccc(cc2Cl)[C@H]1O [Vancomycin, reference compound] | 21 ± 0.4 | 17 ± 0.11 | 24 ± 0.2 | 22 ± 0.85 | 14 ± 0.65 |
